Converted amounts (≈) assume the structure as drawn.
What was measured:
WiDr [1] = assay: Antiproliferative activity against human wild type WiDr NTR-ve cells after 18 hrs; assay type: functional, cell-based
V79 [2] = assay: Clonogenic survival of 3% V79 NTRpuro cells in co-cultures with 97% V79 NTRoua after 5 hrs by MCL assay; assay type: functional, Cricetulus griseus
Procedure, shortened: (§1)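 Multicellular layer cocultures of 3% V79-NTRpuro activators and 97% V79oua NTR-ve targets (ouabain-resistant), exposed to prodrug for 5 h. MCLs were then trypsin-dissociated and plated in ouabain or puromycin selective media for clonogenic survival. C10 (10% survival) interpolated for activators and targets; AC/TC ratio derived. Mean with SEM or range over independent experiments.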

V79 [3] = assay: Antiproliferative activity against chinese hamster V79 NTRpuro cells after 18 hrs; assay type: functional, cell-based; conditions: Cricetulus griseus, V79, 18 h
WiDr [4] = assay: Selectivity ratio of IC50 for WiDr NTR-ve cells to IC50 for WiDr NTRneo cells; assay type: functional, Homo sapiens
V79 [5] = assay: Clonogenic survival of 97% V79 NTRoua cells in co-cultures with 3% V79 NTRpuro cells after 5 hrs by MCL assay; assay type: functional, Cricetulus griseus; procedure, shortened: as §1
[6] = Solubility in alpha MEM; assay type: physicochemical
Procedure, shortened: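 Solubility (mM) in α-MEM with 5% fetal calf serum at ambient temperature, measured by HPLC.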

V79 [7] = assay: Antiproliferative activity against chinese hamster wild-type V79 NTR-ve cells after 18 hrs; assay type: functional, cell-based; conditions: Cricetulus griseus, V79, 18 h
V79 [8] = assay: Selectivity ratio of IC50 for V79 NTR-ve cells to IC50 for V79 NTRpuro cells; assay type: functional, Cricetulus griseus
V79 [9] = assay: Clonogenic survival of V79 NTRoua cells after 5 hrs by MCL assay; assay type: functional, Cricetulus griseus
[10] = Antiproliferative activity against human Skov3 NTRneo cells after 18 hrs; assay type: functional, cell-based; conditions: SK-OV-3, 18 h
EMT6 [11] = assay: Selectivity ratio of IC50 for EMT6 NTR-ve cells to IC50 forEMT6 NTRpuro cells; assay type: functional, Mus musculus
[12] = Selectivity ratio of IC50 for Skov3 NTR-ve cells to IC50 for Skov3 NTRneo cells; assay type: functional, Homo sapiens
EMT6 [13] = assay: Antiproliferative activity against mouse EMT6 NTRpuro cells after 18 hrs; assay type: functional, cell-based; conditions: EMT6, 18 h
[14] = Antiproliferative activity against human wild type Skov3 NTR-ve cells after 18 hrs; assay type: functional, cell-based
WiDr [15] = assay: Antiproliferative activity against human WiDr NTRneo cells after 18 hrs; assay type: functional, cell-based
EMT6 [16] = assay: Antiproliferative activity against mouse wild type EMT6 NTR-ve cells after 18 hrs; assay type: functional, cell-based; conditions: EMT6, 18 h
WiDr [17] = assay: Antitumor activity against mixed human 10% WiDr NTRneo/ 90% WiDr tumor cells injected in CD1 nude mouse assessed as growth delay at 1780 umol/kg, ip in DMSO; assay type: functional
Procedure, shortened: (§2)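 WiDr-NTRneo tumours (100% NTR+ve, or 1:9 NTR+ve:NTR-ve mixtures) in CD-1 nude mice, given a single i.p. dose at MTD. Read-out is median growth delay to 15 mm mean diameter, plus tumours not palpable 100 days after treatment. Aziridine given at 200 µmol/kg as positive control in every experiment.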

[18] = Partition coefficient at pH 7.4 by shake-flask method; assay type: physicochemical; conditions: octanol/water
Procedure, shortened: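 Octanol-water partition coefficient by shake-flask at pH 7.4, reported with SEM.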

[19] = Stability in alpha MEM at 37 degC after 24 hrs; assay type: physicochemical; conditions: read-out: Stability
Procedure, shortened: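 Percent parent compound remaining, by HPLC, after holding in α-MEM with 5% fetal calf serum at 37 °C for 24 h.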

EMT6 [20] = assay: Antitumor activity against mixed mouse EMT6/EMT6 NTRpuro cells injected in CD1 nude mouse assessed as cell kill at 562 umol/kg, ip in DMSO/PEG after 18 hrs; assay type: functional
[21] = Toxicity in ip dosed CD1 nude mouse in DMSO/PEG; assay type: organism-based; conditions: in vivo
Procedure, shortened: (§3)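 Maximum tolerated dose (MTD) determined in CD-1 nude mice after a single i.p. injection of prodrug, given in the vehicle named in each line.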

WiDr [22] = assay: Antitumor activity against human 100% WiDr NTRneo tumor cells injected in CD1 nude mouse assessed as growth delay at 562 umol/kg, ip in DMSO/PEG; assay type: functional; procedure, shortened: as §2
[23] = Toxicity in ip dosed CD1 nude mouse in DMSO; assay type: organism-based; conditions: in vivo; procedure, shortened: as §3
V79 [24] = assay: Clonogenic survival ratio of 3% V79 NTRpuro cells to 97% V79 NTRoua cells in co-culture; assay type: functional, Cricetulus griseus; procedure, shortened: as §1
EMT6 [25] = assay: Antitumor activity against mixed mouse EMT6/EMT6 NTRpuro cells injected in CD1 nude mouse assessed as cell kill at 200 umol/kg, ip in DMA/PEG after 18 hrs; assay type: functional
[26] = Toxicity in ip dosed CD1 nude mouse in DMA/PEG; assay type: organism-based; conditions: in vivo; procedure, shortened: as §3
WiDr [27] = assay: Antitumor activity against human 100% WiDr NTRneo tumor cells injected in CD1 nude mouse assessed as growth delay at 200 umol/kg, ip in DMA/PEG; assay type: functional; procedure, shortened: as §2
WiDr [28] = assay: Antitumor activity against mixed human 10% WiDr NTRneo/ 90% WiDr tumor cells injected in CD1 nude mouse assessed as growth delay at 200 umol/kg, ip in DMA/PEG; assay type: functional; procedure, shortened: as §2

SMILES | IC50 (WiDr [1]) [µM] | Activity (V79 [2]) [µM] | IC50 (V79 [3]) [µM] | Ratio IC50 (WiDr [4]) | Activity (V79 [5]) [µM] | solubility [6] [µM] | IC50 (V79 [7]) [µM] | Ratio IC50 (V79 [8]) | Activity (V79 [9]) [µM] | IC50 [10] [µM] | Ratio IC50 (EMT6 [11]) | Ratio IC50 [12] | IC50 (EMT6 [13]) [µM] | IC50 [14] [µM] | IC50 (WiDr [15]) [µM] | IC50 (EMT6 [16]) [µM] | logD [18] | remaining at 24 h [19] [%] | also measured
CS(=O)(=O)c1cc([N+](=O)[O-])c(C(N)=O)cc1N(CCCl)CCCl | 350 | 160 | 9.5 | 15 | >300 | 330 (≈ 127 µg/mL) | 767 | 73 | >1000 | 15 | 101 | 65 | 3.9 | 980 | 26 | 388 |  |  | 
O=C(NCCCO)c1cc(N(CCBr)CCBr)c([N+](=O)[O-])cc1[N+](=O)[O-] | 56 | 3 | 0.28 | 224 | 7 | 170 (≈ 84.7 µg/mL) | 37 | 135 | 100 | 0.23 | 1670 | 309 | 0.05 | 72 | 0.25 | 66 | 1.81 | 83 | Activity (WiDr [17]): 7 days; LCK (EMT6 [20]): >3.44; MTD [21]: 562 µmol/kg; Activity (WiDr [22]): >83 days; MTD [23]: 1780 µmol/kg
NC(=O)c1cc(N(CCOS(N)(=O)=O)CCOS(N)(=O)=O)c([N+](=O)[O-])cc1[N+](=O)[O-] | 437 | 9.5 | 0.87 | 227 | 800 | 1800 (≈ 850 µg/mL) | 650 | 788 | >1800 | 3.9 | 491 | 265 | 1.6 | 868 | 1.9 | 770 | -0.95 | 95 | 
NC(=O)c1cc(N2CC2)c([N+](=O)[O-])cc1[N+](=O)[O-] [TRETAZICAR] | 54.5 | 23 | 0.26 | 51.1 | 173 |  | 374 | 2090 | 1400 | 0.64 | 947 | 317 | 0.098 | 174 | 1.14 | 83 | 0.14 |  | Ratio (V79 [24]): 0.14; LCK (EMT6 [25]): 3.16; MTD [26]: 200 µmol/kg; Activity (WiDr [27]): >88 days; Activity (WiDr [28]): 14 days
CS(=O)(=O)OCCN(CCBr)c1cc(C(=O)NCCO)c([N+](=O)[O-])cc1[N+](=O)[O-] | 194 |  | 1 | 250 |  | 1700 (≈ 849 µg/mL) | 633 | 620 |  | 0.61 | 1330 | 467 | 0.2 | 286 | 0.78 | 219 | 0.46 | 70 | 
O=C(NCCO)c1cc(N(CCBr)CCBr)c([N+](=O)[O-])cc1[N+](=O)[O-] | 61 | 5.2 | 0.43 | 182 | 17 | 320 (≈ 155 µg/mL) | 80 | 203 | 150 | 0.3 | 871 | 270 | 0.08 | 81 | 0.34 | 70 | 1.69 | 76 | 

From ChEMBL document CHEMBL1142960, “Synthesis and structure-activity relationships for 2,4-dinitrobenzamide-5-mustards as prodrugs for the Escherichia coli nfsB nitroreductase in gene therapy” (J Med Chem, 2007)
